What follows are molecules tested against T1, CYP2C9 (Homo sapiens, UniProt P11712) (assay: Inhibition of human CYP2C9 expressed in baculovirus-infected insect microsomes at 10 uM). Details: not given.
Assay type: ADME, Microsome
In short: (§1)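 Recombinant human CYP1A2, 2B6, 2C9, 2C19, 2D6 or 3A4 in baculovirus-infected insect microsomes (Supersomes), run per manufacturer's protocol. Inhibitor at 1 and 10 μM; percent inhibition is the mean of two experiments.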

T1 sequence (P11712 whole entry): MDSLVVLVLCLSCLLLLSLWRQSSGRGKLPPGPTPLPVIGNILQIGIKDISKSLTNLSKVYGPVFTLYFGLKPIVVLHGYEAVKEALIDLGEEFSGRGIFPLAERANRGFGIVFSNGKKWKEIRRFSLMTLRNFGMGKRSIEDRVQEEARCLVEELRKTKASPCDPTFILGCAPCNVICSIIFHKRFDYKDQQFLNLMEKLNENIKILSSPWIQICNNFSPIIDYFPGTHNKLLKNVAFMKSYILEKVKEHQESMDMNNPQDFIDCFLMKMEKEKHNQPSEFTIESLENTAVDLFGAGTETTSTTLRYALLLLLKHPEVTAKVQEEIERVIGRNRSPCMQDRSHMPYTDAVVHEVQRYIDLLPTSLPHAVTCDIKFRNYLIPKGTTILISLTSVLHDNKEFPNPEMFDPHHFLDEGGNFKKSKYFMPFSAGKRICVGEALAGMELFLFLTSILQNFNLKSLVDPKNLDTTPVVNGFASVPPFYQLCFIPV

Row | inhibition at 10 µM | Compound
1 | 63% | COc1cncc(-c2cc3c4c(c2)CCC(=O)N4CCC3)c1
2 | 97% | O=C1CCc2cc(-c3cncc4ccccc34)cc3c2N1CCC3

Species on record: Homo sapiens
Assay: Selectivity ratio of IC50 for human CYP11B1 to IC50 for human CYP11B2
Details: not given
In short: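 Ratio of IC50 values from V79 MZh cell assays for human CYP11B1 and CYP11B2, IC50 CYP11B1/IC50 CYP11B2. Both assays used [4-14C]-11-deoxycorticosterone, 100 nM, inhibitor at ≥3 concentrations and HPTLC/phosphoimager readout of conversion.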

Row | Compound | Ratio IC50
3 | CCOc1cncc(-c2cc3c4c(c2)CCN4C(=O)CC3)c1 | 158
4 | O=C1CCc2cc(-c3cncc4ccccc34)cc3c2N1CCC3 | 170
5 | O=C1CCc2cc(-c3cncc(-c4ccccc4)c3)cc3c2N1CC3 | 45

Next, values leading:

Row | Ratio IC50 | Compound
6 | 299 | COc1cccc(-c2cncc(-c3cc4c5c(c3)CCN5C(=O)CC4)c2)c1
7 | 61 | O=C1CCc2cc(-c3cncc(-c4ccccc4F)c3)cc3c2N1CC3

Each molecule was assayed against T2, CYP1A2 (Homo sapiens, UniProt P05177) (assay: Inhibition of human CYP1A2 expressed in baculovirus-infected insect microsomes at 1 uM). Details: not given.
T2 sequence (P05177 whole entry): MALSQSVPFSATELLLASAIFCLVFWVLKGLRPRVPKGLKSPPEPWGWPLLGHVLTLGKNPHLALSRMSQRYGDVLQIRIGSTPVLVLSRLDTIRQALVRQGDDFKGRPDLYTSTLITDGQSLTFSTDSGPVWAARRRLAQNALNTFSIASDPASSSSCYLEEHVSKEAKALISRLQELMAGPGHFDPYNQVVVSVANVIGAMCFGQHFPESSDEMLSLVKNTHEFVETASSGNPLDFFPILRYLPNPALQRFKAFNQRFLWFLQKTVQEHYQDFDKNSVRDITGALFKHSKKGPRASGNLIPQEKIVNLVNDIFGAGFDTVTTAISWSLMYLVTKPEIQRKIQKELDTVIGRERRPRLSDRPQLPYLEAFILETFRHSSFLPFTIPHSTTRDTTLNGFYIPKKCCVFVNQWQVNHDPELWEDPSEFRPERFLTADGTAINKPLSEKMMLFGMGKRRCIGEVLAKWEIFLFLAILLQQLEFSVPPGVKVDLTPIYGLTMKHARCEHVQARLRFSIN
Assay type: ADME, Microsome
In short: as §1

Row | inhibition at 1 µM | Compound
8 | 47% | COc1cncc(-c2cc3c4c(c2)CCC(=O)N4CCC3)c1
9 | 24% | O=C1CCc2cc(-c3cncc4ccccc34)cc3c2N1CCC3

The molecules below were run against T3, Cytochrome P450 11B2, mitochondrial (Homo sapiens, UniProt P19099) (assay: Inhibition of human CYP11B2 expressed in hamster V79 MZh cells assessed as conversion of [4-14C]-11-deoxycorticosterone substrate at 500 nM by HPTLC assay). Details: V79MZh.
T3 sequence (P19099 whole entry): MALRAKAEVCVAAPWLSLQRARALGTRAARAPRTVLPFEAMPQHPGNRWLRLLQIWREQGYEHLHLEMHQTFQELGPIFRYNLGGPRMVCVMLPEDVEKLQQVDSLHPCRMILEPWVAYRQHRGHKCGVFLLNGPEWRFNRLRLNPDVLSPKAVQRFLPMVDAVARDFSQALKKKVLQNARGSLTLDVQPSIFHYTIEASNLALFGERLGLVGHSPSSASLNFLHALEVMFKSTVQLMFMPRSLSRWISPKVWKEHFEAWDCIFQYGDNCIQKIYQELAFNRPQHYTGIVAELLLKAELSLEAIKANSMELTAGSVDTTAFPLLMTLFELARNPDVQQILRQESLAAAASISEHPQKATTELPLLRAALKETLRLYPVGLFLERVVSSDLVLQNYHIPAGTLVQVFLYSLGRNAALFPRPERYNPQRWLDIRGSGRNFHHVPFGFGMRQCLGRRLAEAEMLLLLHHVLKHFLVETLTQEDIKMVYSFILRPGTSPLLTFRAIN
Assay type: cell-based
In short: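 V79 MZh cells expressing human CYP11B2 given [4-14C]-11-deoxycorticosterone, 100 nM, with inhibitor at a single 500 nM concentration. Ethyl acetate extraction, then HPTLC/phosphoimager readout of conversion. Percent inhibition is the mean of at least three experiments.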

Row | Compound | inhibition at 0.5 µM
10 | CCOc1cncc(-c2cc3c4c(c2)CCN4C(=O)CC3)c1 | 92%
11 | COc1cncc(-c2cc3c4c(c2)CCC(=O)N4CCC3)c1 | 95%
12 | O=C1CCc2cc(-c3cncc4ccccc34)cc3c2N1CCC3 | 95%
13 | O=C1CCc2cc(-c3cncc(-c4ccccc4)c3)cc3c2N1CC3 | 97%

Next, values leading:

Row | inhibition at 0.5 µM | Compound
14 | 86% | COc1cccc(-c2cncc(-c3cc4c5c(c3)CCN5C(=O)CC4)c2)c1
15 | 92% | O=C1CCc2cc(-c3cncc(-c4ccccc4F)c3)cc3c2N1CC3

Each molecule was assayed against T4, CYP3A4 (Homo sapiens, UniProt P08684) (assay: Inhibition of human CYP3A4 expressed in baculovirus-infected insect microsomes at 10 uM). Details: not given.
Assay type: ADME, Microsome
In short: as §1

T4 sequence (P08684 whole entry): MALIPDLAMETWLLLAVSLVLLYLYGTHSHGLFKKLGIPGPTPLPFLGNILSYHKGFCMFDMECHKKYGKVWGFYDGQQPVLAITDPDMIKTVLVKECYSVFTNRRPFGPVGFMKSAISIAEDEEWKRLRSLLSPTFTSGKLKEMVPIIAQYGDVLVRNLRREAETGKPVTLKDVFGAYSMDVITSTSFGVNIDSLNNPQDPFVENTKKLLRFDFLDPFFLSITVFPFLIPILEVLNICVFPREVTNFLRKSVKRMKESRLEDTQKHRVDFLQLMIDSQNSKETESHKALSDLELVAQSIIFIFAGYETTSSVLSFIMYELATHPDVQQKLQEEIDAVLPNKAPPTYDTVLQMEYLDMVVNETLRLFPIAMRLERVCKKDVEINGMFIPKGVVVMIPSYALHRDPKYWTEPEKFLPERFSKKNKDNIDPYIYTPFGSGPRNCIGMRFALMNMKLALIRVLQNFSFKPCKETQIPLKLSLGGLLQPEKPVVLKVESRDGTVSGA

Row | inhibition at 10 µM | Compound
16 | 24% | COc1cncc(-c2cc3c4c(c2)CCC(=O)N4CCC3)c1
17 | < 5% | O=C1CCc2cc(-c3cncc4ccccc34)cc3c2N1CCC3

These molecules were tested against T2, CYP1A2 (assay: Inhibition of human CYP1A2 expressed in baculovirus-infected insect microsomes at 10 uM). Details: not given.
Assay type: ADME, Microsome
In short: as §1

Row | inhibition at 10 µM | Compound
18 | 87% | COc1cncc(-c2cc3c4c(c2)CCC(=O)N4CCC3)c1
19 | 63% | O=C1CCc2cc(-c3cncc4ccccc34)cc3c2N1CCC3

The molecules below were run against T5, CYP17 (Homo sapiens, UniProt P05093) (assay: Inhibition of human CYP17 expressed in Escherichia coli using progesterone substrate at 2 uM). Details: recombinant human CYP17 expressed in Escherichia coli, probe progesterone.
T5 sequence (P05093 whole entry): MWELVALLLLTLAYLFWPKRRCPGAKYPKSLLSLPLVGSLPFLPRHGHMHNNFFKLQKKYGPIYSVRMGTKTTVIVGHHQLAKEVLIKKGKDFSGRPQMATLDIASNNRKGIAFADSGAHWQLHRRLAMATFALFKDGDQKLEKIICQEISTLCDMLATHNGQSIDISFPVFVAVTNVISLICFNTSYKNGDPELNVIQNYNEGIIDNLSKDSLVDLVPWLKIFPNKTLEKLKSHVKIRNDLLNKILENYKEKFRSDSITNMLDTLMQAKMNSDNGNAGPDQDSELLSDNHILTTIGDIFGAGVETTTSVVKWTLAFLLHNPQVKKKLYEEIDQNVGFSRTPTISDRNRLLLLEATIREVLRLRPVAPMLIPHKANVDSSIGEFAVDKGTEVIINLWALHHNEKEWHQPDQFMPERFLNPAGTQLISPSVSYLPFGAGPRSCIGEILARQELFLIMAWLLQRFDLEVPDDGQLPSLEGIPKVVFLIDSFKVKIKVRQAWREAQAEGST
In short: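 50000g sediment of E. coli homogenate recombinantly expressing human CYP17. Progesterone substrate at 25 μM, inhibitor tested at 2 μM.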

Row | inhibition at 2 µM | Compound
20 | < 5% | COc1cncc(-c2cc3c4c(c2)CCC(=O)N4CCC3)c1
21 | 5% | O=C1CCc2cc(-c3cncc4ccccc34)cc3c2N1CCC3
22 | < 5% | COc1cccc(-c2cncc(-c3cc4c5c(c3)CCN5C(=O)CC4)c2)c1

What follows are molecules tested against T3, Cytochrome P450 11B2, mitochondrial (assay: Inhibition of human CYP11B2 expressed in hamster V79 MZh cells assessed as conversion of [4-14C]-11-deoxycorticosterone substrate by HPTLC assay). Details: not given.
Assay type: cell-based
In short: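 Hamster V79 MZh fibroblasts expressing human CYP11B2 incubated with [4-14C]-11-deoxycorticosterone (100 nM) and inhibitor at ≥3 concentrations; reaction stopped with ethyl acetate, steroids extracted after shaking and centrifugation (10000g, 2 min). Substrate conversion read by HPTLC with phosphoimaging.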

Row | Compound | IC50
23 | CCOc1cncc(-c2cc3c4c(c2)CCN4C(=O)CC3)c1 | 0.001 µM
24 | COc1cncc(-c2cc3c4c(c2)CCC(=O)N4CCC3)c1 | 0.0009 µM
25 | O=C1CCc2cc(-c3cncc4ccccc34)cc3c2N1CCC3 | 0.0002 µM
26 | O=C1CCc2cc(-c3cncc(-c4ccccc4)c3)cc3c2N1CC3 | 0.0013 µM

The remaining molecules from weak to strong by IC50, led by results:

Row | IC50 | Compound
27 | 0.0046 µM | COc1cccc(-c2cncc(-c3cc4c5c(c3)CCN5C(=O)CC4)c2)c1
28 | 0.0007 µM | O=C1CCc2cc(-c3cncc(-c4ccccc4F)c3)cc3c2N1CC3

The molecules below were run against T4, CYP3A4 (assay: Inhibition of human CYP3A4 expressed in baculovirus-infected insect microsomes at 1 uM). Details: not given.
Assay type: ADME, Microsome
In short: as §1

Row | inhibition at 1 µM | Compound
29 | 12% | COc1cncc(-c2cc3c4c(c2)CCC(=O)N4CCC3)c1
30 | < 5% | O=C1CCc2cc(-c3cncc4ccccc34)cc3c2N1CCC3

These molecules were tested against T1, CYP2C9 (assay: Inhibition of human CYP2C9 expressed in baculovirus-infected insect microsomes at 1 uM). Details: not given.
Assay type: ADME, Microsome
In short: as §1

Row | inhibition at 1 µM | Compound
31 | 34% | COc1cncc(-c2cc3c4c(c2)CCC(=O)N4CCC3)c1
32 | 73% | O=C1CCc2cc(-c3cncc4ccccc34)cc3c2N1CCC3

The molecules below were run against T6, CYP2C19 (Homo sapiens, UniProt P33261) (assay: Inhibition of human CYP2C19 expressed in baculovirus-infected insect microsomes at 10 uM). Details: not given.
Assay type: ADME, Microsome
In short: as §1

T6 sequence (P33261 whole entry): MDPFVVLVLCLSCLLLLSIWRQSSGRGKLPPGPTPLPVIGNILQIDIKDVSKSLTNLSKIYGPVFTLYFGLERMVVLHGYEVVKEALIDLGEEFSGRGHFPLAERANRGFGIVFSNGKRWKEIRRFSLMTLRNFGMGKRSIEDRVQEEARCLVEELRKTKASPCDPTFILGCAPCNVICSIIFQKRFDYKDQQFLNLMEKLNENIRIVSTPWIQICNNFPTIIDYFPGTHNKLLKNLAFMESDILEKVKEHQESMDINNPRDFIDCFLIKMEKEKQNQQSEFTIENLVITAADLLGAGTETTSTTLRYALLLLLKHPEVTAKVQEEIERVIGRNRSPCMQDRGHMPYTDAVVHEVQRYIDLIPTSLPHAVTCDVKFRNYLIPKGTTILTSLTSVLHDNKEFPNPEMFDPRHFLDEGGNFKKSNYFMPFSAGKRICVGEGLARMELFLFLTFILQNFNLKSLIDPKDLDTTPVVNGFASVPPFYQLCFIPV

Row | inhibition at 10 µM | Compound
33 | 61% | COc1cncc(-c2cc3c4c(c2)CCC(=O)N4CCC3)c1
34 | 96% | O=C1CCc2cc(-c3cncc4ccccc34)cc3c2N1CCC3

These molecules were tested against T7, Cytochrome P450 11B1, mitochondrial (Homo sapiens, UniProt P15538) (assay: Inhibition of human CYP11B1 expressed in hamster V79 MZh cells assessed as conversion of [4-14C]-11-deoxycorticosterone substrate by HPTLC assay). Details: not given.
T7 sequence (P15538 whole entry): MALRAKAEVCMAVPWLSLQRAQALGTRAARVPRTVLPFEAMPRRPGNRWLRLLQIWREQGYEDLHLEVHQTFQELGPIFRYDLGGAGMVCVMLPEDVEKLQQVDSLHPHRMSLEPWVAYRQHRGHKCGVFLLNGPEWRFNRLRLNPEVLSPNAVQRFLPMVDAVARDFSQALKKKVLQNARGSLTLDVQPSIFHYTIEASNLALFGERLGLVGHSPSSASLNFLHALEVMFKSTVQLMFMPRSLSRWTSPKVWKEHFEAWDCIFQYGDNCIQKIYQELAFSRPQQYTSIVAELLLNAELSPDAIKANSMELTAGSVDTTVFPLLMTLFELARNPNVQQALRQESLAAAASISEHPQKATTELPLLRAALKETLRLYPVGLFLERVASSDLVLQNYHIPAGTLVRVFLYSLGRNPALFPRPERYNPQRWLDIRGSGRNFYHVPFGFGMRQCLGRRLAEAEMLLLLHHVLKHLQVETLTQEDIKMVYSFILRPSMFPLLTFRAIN
Assay type: cell-based
In short: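 V79 MZh hamster fibroblasts stably expressing human CYP11B1 or CYP11B2 incubated with [4-14C]-11-deoxycorticosterone, 100 nM, plus inhibitor at ≥3 concentrations. Reaction stopped with ethyl acetate, steroids extracted into the organic phase, and substrate conversion quantified by HPTLC with phosphoimaging. IC50 is the mean of at least three experiments.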

Row | Compound | IC50
35 | CCOc1cncc(-c2cc3c4c(c2)CCN4C(=O)CC3)c1 | 0.158 µM
36 | COc1cncc(-c2cc3c4c(c2)CCC(=O)N4CCC3)c1 | 0.545 µM
37 | O=C1CCc2cc(-c3cncc4ccccc34)cc3c2N1CCC3 | 0.034 µM
38 | O=C1CCc2cc(-c3cncc(-c4ccccc4)c3)cc3c2N1CC3 | 0.058 µM

Second part, the molecule after the results:

Row | IC50 | Compound
39 | 1.37 µM | COc1cccc(-c2cncc(-c3cc4c5c(c3)CCN5C(=O)CC4)c2)c1
40 | 0.043 µM | O=C1CCc2cc(-c3cncc(-c4ccccc4F)c3)cc3c2N1CC3

Each molecule was assayed against T6, CYP2C19 (assay: Inhibition of human CYP2C19 expressed in baculovirus-infected insect microsomes at 1 uM). Details: not given.
Assay type: ADME, Microsome
In short: as §1

Row | inhibition at 1 µM | Compound
41 | 11% | COc1cncc(-c2cc3c4c(c2)CCC(=O)N4CCC3)c1
42 | 67% | O=C1CCc2cc(-c3cncc4ccccc34)cc3c2N1CCC3
